# Most compounds without a hit are left out; they make up all but 11% or so of the library.
# M1 antagonist = antagonists of rat M1 muscarinic receptor. Muscarinic acetylcholine receptor M1 (Rattus norvegicus), P08482. CHO-M1 cells, Fluo-4 calcium, ACh EC80 antagonist mode; active compounds read low. B-score at 10 µM. 64,000 tested, 3.4% active. AID 628, 2007;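 active means calcium fluorescence response, raw or row-and-column corrected B-score, differing from the plate sample mean either way at a set confidence level, mostly lower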
# Target sequence (P08482 whole entry, looked up): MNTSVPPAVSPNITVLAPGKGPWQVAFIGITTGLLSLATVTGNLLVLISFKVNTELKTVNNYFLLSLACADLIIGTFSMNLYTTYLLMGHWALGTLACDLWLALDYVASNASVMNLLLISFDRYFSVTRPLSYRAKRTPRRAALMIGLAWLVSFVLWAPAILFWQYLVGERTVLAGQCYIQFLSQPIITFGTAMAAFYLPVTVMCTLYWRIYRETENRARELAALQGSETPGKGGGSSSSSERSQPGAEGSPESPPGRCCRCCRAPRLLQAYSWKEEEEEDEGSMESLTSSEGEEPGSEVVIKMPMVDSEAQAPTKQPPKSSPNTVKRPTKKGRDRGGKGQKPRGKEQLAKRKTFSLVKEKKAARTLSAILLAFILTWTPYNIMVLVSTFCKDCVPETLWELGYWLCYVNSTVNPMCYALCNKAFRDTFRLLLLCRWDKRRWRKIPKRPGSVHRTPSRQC
# D1 mod = D1 CRE-luciferase signal change, two-sided – cell-based, HEK293 D1, dopamine EC30, D1 allosteric modulator project, primary screen. D(1A) dopamine receptor (Homo sapiens), P21728. dopamine EC30 potentiation; actives deviate in either direction. B-score at 10 µM. 58,000 tested, 5.9% active. AID 641, 2007;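 active means luminescence count or its row- and column-corrected plate score outside the 99.7% band of the plate's sample wells, on either side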
# M1 agonist = M1 muscarinic receptor agonists, primary screen, CHO-M1 cells, Fluo-4 calcium, agonist mode. Muscarinic acetylcholine receptor M1. Fluo-4 calcium fluorescence; active compounds read high. B-score at 10 µM. 64,000 tested, 3% active. AID 626, 2007;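 active means fluorescence rise, raw or as B-score row- and column-corrected plate score, outside the 99.7% band of its plate's samples, either direction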
# S1P1 ag-PAM = S1P1 agonists and agonism potentiators, primary screen, cell-based, primary and confirmation screens, CRE-bla reporter. Sphingosine 1-phosphate receptor 1 (Homo sapiens), P21453. S1P1 CRE-bla cells, forskolin, beta-lactamase FRET, potentiator mode; S1P1 agonist co-added at EC20, 2 nM; 100% = saturating reference agonist, 0% = basal. activation, % at 9.5 µM. 56,000 tested, 0.57% active. AID 449, 2006;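 active means activation above a cutoff set at the mean activation of all tested compounds plus 3 SD, cut at about 54% in these data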;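 further: forskolin at 4 µM as EC80 and the EC20 agonist is SEW2871; 100% = SEW2871 at its EC100 plus forskolin at EC80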
# S1P3 agonist = human S1P3 receptor agonists, primary screen, cell-based, primary and confirmation, NFAT-BLA reporter | Sphingosine 1-phosphate receptor 3 (Homo sapiens), Q99500 | S1P3 NFAT-BLA reporter cells, agonism, FRET ratio; relative to 1 µM S1P, basal subtracted | activation, % at 4.5 µM | 60,000 tested, 0.1% active | AID 373, 2006;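 active means activation above the screen-wide mean plus 3 SD, cut at about 4.5% in these data, passing the limit was not always enough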
#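 material = human S1P3 NFAT-BLA reporter CHO cells | schedule = 4 h compound at 37 °C, 2 h substrate at RT | measured by = fluorescent BLA substrate, ex 405 nm, em 460/535 nm ratio | controls = 1 µM S1P reference | replication = primary once, confirmation triplicate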
# M1 agonist conf = rat M1 muscarinic receptor agonists, confirmation, CHO-M1 cells, Fluo-4 calcium, duplicate retest; 1,700 tested, 19% active; Fluo-4 calcium fluorescence, agonist mode; actives lie on both sides; shares compounds with M1 agonist; fluorescence change (max-min) at 10 µM;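 active means fluorescence change differs from the solvent-only DMSO control mean at a set confidence level in both duplicate runs; inconclusive means differs from solvent-only control mean in just one of two runs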;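 further: an EC20 dose of acetylcholine follows compound addition during the same imaging run; raw fluorescence intensity difference in instrument units with no normalization to controls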
# M4 agonist ctr = agonist activity at rat M4 receptor, confirmation, counter-screen for M1 allosteric modulator project, cell-based, agonist mode; AID 1741, 2009; CHO M4/Gqi5 cells, Fluo-4 calcium fluorescence; actives lie on both sides; 1,700 tested, 9% active; fluorescence change (max-min) at 10 µM; shares compounds with M1 agonist;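 active means fluorescence change differing from the plate's solvent-only control wells at 99.7% confidence in both duplicates, whether higher or lower; inconclusive means differs from solvent controls in only one of two duplicates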
# An asterisk follows results filed as active; ? = inconclusive; nt = no result shown.
SMILES,M1 antagonist,D1 mod,M1 agonist,S1P1 ag-PAM,S1P3 agonist,M1 agonist conf,M4 agonist ctr
COc1ccc(S(=O)(=O)Cc2ccc(C(=O)NCCc3ccc(S(N)(=O)=O)cc3)o2)cc1,-0.61,0.077,3.8*,-13,0,?,-59
CC(C)(CC(=O)N1CCN(c2ccc(Cl)cc2)CC1)CC1=NS(=O)(=O)c2ccccc2N1,-3.2*,nt,11*,63*,-1,?,-46
O=S(=O)(NCc1ccccc1)c1ccc2c(c1)OCCO2,0.78,0.15,7.4*,18,-1,-4.6,-9.4
CCOc1ccc(Nc2ncnc3c2cnn3-c2ccccc2)cc1,-0.04,1.3,3.2*,-26,-1,-19,?
CCOc1ccc2nc(NC3=NCN(Cc4ccco4)CN3)nc(C)c2c1,-0.023,0.016,-0.58,-4,-1,nt,nt
Cc1ccc(N(C(=O)C2CCCC2)C2C=CS(=O)(=O)C2)cc1C (stereo not given),0.098,-0.36,0.08,-10,0,nt,nt
C/C(=C\c1ccccc1)CN1CCN(c2ccccc2)CC1,0.18,-0.68,0.0019,nt,nt,nt,nt
O=C(Nc1cccc(-c2nc3cccnc3s2)c1)c1ccco1,-1.5,-2.1,6*,-11,0,?,-50
COc1ccc(OC)c(C2C(C(C)=O)=C(O)C(=O)N2c2ccc(F)cc2)c1 (stereo not given),nt,-1.7,nt,14,-1,nt,nt
Cn1c(CCCCCN)nc2ccccc21,-0.084,0.48,-1,-17,-1,nt,nt
CCN1CCN(c2cc(C)c3cc(NC(=O)c4ccc(Br)o4)ccc3n2)CC1,-4.4*,-2.5*,3*,nt,nt,-4,-52
COCCn1c(C)cc(C(=O)COc2nc3ccccc3nc2C)c1C,1,-1.8,5.2*,21,0,-9.6,-14
O=[n+]1c2c(n([O-])c3cc(F)c(N4CCCC4)cc31)CCCC2,0.9,-0.71,188*,6,0,593*,561*
COc1cccc(N2CCN(C3CCCC(C)C3)CC2)c1 (stereo not given),-0.4,-0.63,3.6*,nt,-1,-12,-24
CCC(=O)N1c2ccc(S(=O)(=O)CCC(=O)NC3CCCC3)cc2CC1C (stereo not given),0.042,0.13,-0.23,-38,0,nt,nt
CCOC(=O)C1=C(C)N=c2s/c(=C\c3cccn3C)c(=O)n2C1c1cccc(OC)c1OC (stereo not given),-0.67,0.66,55*,-8,-1,3.4,76
Cc1cc(C)n2nc(SCc3cc(=O)n4c(C)cccc4n3)nc2n1,-0.3,4.3,0.0097,nt,nt,nt,nt
O=C(Nc1c(C(=O)O)oc2ccc(Br)cc12)c1ccccc1,0.8,0.017,0.099,3,-1,nt,nt
Cc1cccc(OCCCCCn2ccnc2)c1,-0.48,-0.52,4.5*,-7,-2,37,-45
O=C(CCCn1c(=S)[nH]c2cc3c(cc2c1=O)OCO3)N1CCN(c2ccccc2)CC1,-0.62,0.029,3.2*,nt,nt,?,-60
CCCS(=O)(=O)N1CCCC(C(=O)NCCc2ccc(Cl)cc2)C1 (stereo not given),-0.82,-0.029,-0.1,-38,0,nt,nt
O=C(NCC1CCCCC1)c1ccco1,-0.45,-0.13,-0.19,-6,-1,nt,nt
CCCCc1n[nH]c2c1/C(=N/O)CC(c1ccccc1)C2 (stereo not given),0.5,-0.46,-0.47,nt,nt,nt,nt
Cn1c(=O)c2cc(NC(=O)c3ccccc3Cl)c(=O)oc2n(C)c1=O,0.28,-0.25,-0.44,nt,nt,nt,nt
CCn1nc(C)c(/C=C2\CCCC3=C2OC(N)=C(C#N)C3c2c(C)nn(CC)c2C)c1C (stereo not given),0.5,0.025,14*,21,-1,100*,?
SMILES,M1 antagonist,D1 mod,M1 agonist,S1P1 ag-PAM,S1P3 agonist,M1 agonist conf,M4 agonist ctr
C1=CN2CCC1C(c1ccccc1)C2 (stereo not given),-8*,-0.31,44*,-11,0,428*,7.6
COc1ccc(C2CC(=O)N3CN(c4ccc(C)c(Cl)c4)CSC3=C2C#N)cc1OC (stereo not given),0.093,nt,10*,-26,0,?,-29
N#Cc1cnc2sc3ccccc3n2c1=N,-0.1,1.2,-2.4*,nt,nt,36,-10
COc1ccc(C(NC(N)=O)c2ccccc2)cc1 (stereo not given),0.011,-0.037,0.027,-4,-1,nt,nt
Cc1c(-c2ccccc2)[n+](=O)c(-c2ccco2)c(C)n1[O-],0.25,0.25,0.11,-21,0,nt,nt
Cc1csc(Sc2nc3c(c(=O)[nH]c(=O)n3C)n2CCCc2ccccc2)n1,0.76,3.1,0.022,16,-1,nt,nt
CCC(=O)Nc1ccc(N2CCN(Cc3ccccc3)CC2)cc1,-0.4,0.13,0.28,2,1,nt,nt
COC(=O)c1ccccc1NC(=O)Cn1cnc2cc(C)c(C)cc21,-0.43,-1.5,-2.8*,5,-1,-3.3,-26
O=C(N1CCOCC1)N1CCN(Cc2ccccc2)CC1,-0.74,-1.1,0.41,1,0,nt,nt
COc1ccc(Nc2ccnc3ccccc23)cc1,-2*,-3.7*,14*,50,-1,63,-21
O=C(CCCCCn1c(=O)[nH]c2ccccc2c1=O)N1CCN(Cc2ccc3c(c2)OCO3)CC1,-1.3,0.29,3.7*,-1,-1,-13,-35
O=C(CSc1nc(C2CC2)nc2sc3c(c12)CCCC3)NCc1ccco1,-0.51,-0.58,-0.017,-4,-1,nt,nt
COc1ccc(Cc2nnc(NC(=O)c3cccs3)s2)cc1,0.4,0.094,-0.0067,-38,0,nt,nt
Cc1[nH]c2ccc(-c3nnc(SCC(=O)N4CCCc5ccccc54)o3)cc2c1C,-1.1,0.035,45*,-1,0,?,-41
COc1ccc(-c2noc(CSc3nnc(Cc4ccccc4)n3-c3cccc(C)c3)n2)cc1OC,-1.6,1.5,0.13,-27,-1,nt,nt
Cc1ccnc(SCCn2c(N3CCN(c4ccccc4)CC3)nc3c2c(=O)[nH]c(=O)n3C)n1,0.053,-4.5*,6.4*,-14,-1,-7.8,?
O=C(CSc1nnc(-c2c[nH]c3ccccc23)o1)N1c2ccccc2CCc2ccccc21,-0.22,-0.72,0.61,56,0,nt,nt
COc1ccc(-c2cc(C(=O)N3CCN(Cc4ccccc4)CC3)no2)cc1OC,0.063,0.55,-0.91,-5,-1,nt,nt
